What all share (assay type): functional
In assay [1] the test system is Escherichia coli. Briefly: Antimicrobial activity against Escherichia coli DH5[alpha] by microdilution method in presence of clavulanic acid. The essentials: (§1)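 Broth microdilution MIC. Plates of serial antibiotic dilutions inoculated to 10^5 CFU/ml and incubated 18 to 22 h at 35°C in ambient air. MIC is the lowest concentration giving complete growth inhibition by unaided eye. The recombinant strains carry shotgun-cloned bla genes in pCLL2300.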

In assay [2] the test system is Escherichia coli. Briefly: Antimicrobial activity against Escherichia coli ATCC 25922 by microdilution method in presence of clavulanic acid. Put shortly: as §1
On the technique in general: In broth dilution the organism is exposed to a series of concentrations in liquid medium.

For assay [3], the system named is Escherichia coli. Kind of assay: Antimicrobial activity against Escherichia coli DH5[alpha] isolate GC 8133 expressing bla […] gene by microdilution method in presence of clavulanic acid. The essentials:
as §1

Assay [4] has as its system Escherichia coli. Kind of assay: Antimicrobial activity against Escherichia coli DH5[alpha] isolate GC 8128 expressing bla SHV-105 gene by microdilution method in presence of clavulanic acid. The essentials:
as §1

For assay [5], the system named is Escherichia coli. Briefly: Antimicrobial activity against Escherichia coli DH5[alpha] isolate GC 7668 expressing bla SHV-48 gene by microdilution method in presence of clavulanic acid. Put shortly:
as §1

The subject of assay [6] is Escherichia coli. Briefly: Antimicrobial activity against Escherichia coli DH5[alpha] isolate GC 8130 expressing bla SHV-1 gene by microdilution method in presence of clavulanic acid. The essentials: as §1
Assay [7] deals with Escherichia coli. Kind of assay: Antimicrobial activity against Escherichia coli DH5[alpha] isolate GC 7668 expressing bla SHV-48 gene by microdilution method. The essentials:
(§2)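 Broth microdilution MIC. Plates with serial dilutions of each β-lactam inoculated to 10^5 CFU/ml, incubated 18 to 22 h at 35°C in ambient air. MIC = lowest concentration completely inhibiting growth by unaided eye. Strains carrying the novel β-lactamases are recombinants, with the genes shotgun cloned into pCLL2300.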

For assay [8], the system named is Escherichia coli. Kind of assay: Antimicrobial activity against Escherichia coli DH5[alpha] isolate GC 8130 expressing bla SHV-1 gene by microdilution method. Put shortly:
as §2

In assay [9] the test system is Escherichia coli. Kind of assay: Antimicrobial activity against Escherichia coli DH5[alpha] by microdilution method. The essentials:
as §2

Assay [10] concerns Escherichia coli. Briefly: Antimicrobial activity against Escherichia coli ATCC 25922 by microdilution method. Put shortly:
as §2

For assay [11], the system named is Escherichia coli. Kind of assay: Antimicrobial activity against Escherichia coli DH5[alpha] isolate GC 8133 expressing bla […] gene by microdilution method. Put shortly: (§3)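 Recombinant strains carrying the cloned β-lactamase gene (shotgun cloned into pCLL2300, confirmed by standard sequencing) tested by broth microdilution. Serial antibiotic dilutions were inoculated to 10^5 CFU/ml and incubated 18 to 22 h at 35°C in ambient air. MIC was the lowest concentration completely inhibiting growth by unaided eye.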

Assay [12] relates to Escherichia coli. Kind of assay: Antimicrobial activity against Escherichia coli DH5[alpha] isolate GC 8128 expressing bla SHV-105 gene by microdilution method. The essentials: as §3
Assay [13] has as its system Escherichia coli. Briefly: Antimicrobial activity against Escherichia coli DH5[alpha] isolate GC 8133 expressing bla […] gene by Etest method in presence of clavulanic acid.
The test system of assay [14] is Escherichia coli. Briefly: Antimicrobial activity against Escherichia coli ATCC 25922 by Etest method in presence of clavulanic acid.
Assay [15] deals with Escherichia coli. Kind of assay: Antimicrobial activity against Escherichia coli DH5[alpha] by Etest method in presence of clavulanic acid.
In assay [16] the test system is Escherichia coli. Briefly: Antimicrobial activity against Escherichia coli DH5[alpha] isolate GC 8128 expressing bla SHV-105 gene by Etest method in presence of clavulanic acid. The essentials: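 The blaSHV-105 gene was shotgun-cloned into vector pCLL2300, and the insert was confirmed by standard sequencing. The recombinant E. coli strain carrying it was tested against a β-lactam panel in Etest format.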

Assay [17] deals with Escherichia coli. Kind of assay: Antimicrobial activity against Escherichia coli DH5[alpha] isolate GC 7668 expressing bla SHV-48 gene by Etest method in presence of clavulanic acid.
Assay [18] has as its system Escherichia coli. Briefly: Antimicrobial activity against Escherichia coli DH5[alpha] by Etest method.
Assay [19] deals with Escherichia coli. Briefly: Antimicrobial activity against Escherichia coli DH5[alpha] isolate GC 8130 expressing bla SHV-1 gene by Etest method in presence of clavulanic acid.
Assay [20] deals with Escherichia coli. Kind of assay: Antimicrobial activity against Escherichia coli ATCC 25922 by Etest method.
For assay [21], the system named is Escherichia coli. Kind of assay: Antimicrobial activity against Escherichia coli DH5[alpha] isolate GC 8133 expressing bla […] gene by Etest method.
The test system of assay [22] is Escherichia coli. Briefly: Antimicrobial activity against Escherichia coli DH5[alpha] isolate GC 8128 expressing bla SHV-105 gene by Etest method.
For assay [23], the system named is Escherichia coli. Briefly: Antimicrobial activity against Escherichia coli DH5[alpha] isolate GC 7668 expressing bla SHV-48 gene by Etest method.
For assay [24], the system named is Escherichia coli. Kind of assay: Antimicrobial activity against Escherichia coli DH5[alpha] isolate GC 8130 expressing bla SHV-1 gene by Etest method.
Assay [25] concerns Escherichia coli. Briefly: Antimicrobial activity against Escherichia coli DH5[alpha] by microdilution method in presence of Tazobactam. Put shortly:
as §1

Assay [26] has as its system Escherichia coli. Briefly: Antimicrobial activity against Escherichia coli ATCC 25922 by microdilution method in presence of Tazobactam. The essentials: as §1
Assay [27] concerns Escherichia coli. Briefly: Antimicrobial activity against Escherichia coli DH5[alpha] isolate GC 8133 expressing bla […] gene by microdilution method in presence of Tazobactam. Put shortly:
as §1

Assay [28] relates to Escherichia coli. Briefly: Antimicrobial activity against Escherichia coli DH5[alpha] isolate GC 8128 expressing bla SHV-105 gene by microdilution method in presence of Tazobactam. Put shortly:
as §1

Assay [29] relates to Escherichia coli. Briefly: Antimicrobial activity against Escherichia coli DH5[alpha] isolate GC 7668 expressing bla SHV-48 gene by microdilution method in presence of Tazobactam. The essentials: as §1
Assay [30] has as its system Escherichia coli. Briefly: Antimicrobial activity against Escherichia coli DH5[alpha] isolate GC 8130 expressing bla SHV-1 gene by microdilution method in presence of Tazobactam. The essentials:
as §1

Values after ≈ are worked out from the molar mass of the structure shown.

The term MIC denotes the least concentration at which growth counts as inhibited. `CC1(C)S[C@@H]2[C@H](NC(=O)[C@H](N)c3ccc(O)cc3)C(=O)N2[C@H]1C(=O)O` [AMOXICILLIN]: the minimal inhibitory concentration (MIC) with Escherichia coli [1] is 8 µg/mL; in the assay with Escherichia coli [2], 8 µg/mL; in the assay with Escherichia coli [3], 32 µg/mL; in the assay with Escherichia coli [4], 16 µg/mL; in the assay on Escherichia coli [5], 32 µg/mL; in the assay with Escherichia coli [6], 16 µg/mL.

Take `CC1(C)S[C@@H]2[C@H](NC(=O)[C@H](N)c3ccccc3)C(=O)N2[C@H]1C(=O)O` [AMPICILLIN]: the MIC in the assay with Escherichia coli [7] is more than 128 µg/mL; in the assay on Escherichia coli [8] it was more than 128 µg/mL; against Escherichia coli [9] it was 8 µg/mL (≈ 22.9 µM); against Escherichia coli [10], 4 µg/mL (≈ 11.4 µM); against Escherichia coli [11], more than 128 µg/mL; against Escherichia coli [12], more than 128 µg/mL.

Turning to `C[C@H]1[C@H](NC(=O)/C(=N\OC(C)(C)C(=O)O)c2csc(N)n2)C(=O)N1S(=O)(=O)O` [AZTREONAM], the minimum inhibitory concentration (MIC) is 0.5 µg/mL (≈ 1.15 µM) against Escherichia coli [7]; 0.25 µg/mL (≈ 0.574 µM) in the assay on Escherichia coli [8]; not above 0.125 µg/mL with Escherichia coli [9]; 0.25 µg/mL (≈ 0.574 µM) in the assay with Escherichia coli [10]; more than 128 µg/mL against Escherichia coli [11]; more than 128 µg/mL in the assay on Escherichia coli [12].

As to `CO/N=C(\C(=O)N[C@@H]1C(=O)N2C(C(=O)[O-])=C(C[N+]3(C)CCCC3)CS[C@H]12)c1csc(N)n1` [CEFEPIME], the MIC against Escherichia coli [7] was 0.5 µg/mL (≈ 1.04 µM); against Escherichia coli [9], not above 0.125 µg/mL; against Escherichia coli [10], not above 0.125 µg/mL; in the assay on Escherichia coli [11] it was 128 µg/mL (≈ 266 µM); against Escherichia coli [12], 16 µg/mL (≈ 33.3 µM).

For `CO/N=C(\C(=O)N[C@@H]1C(=O)N2C(C(=O)O)=C(COC(C)=O)CS[C@H]12)c1csc(N)n1` [CEFOTAXIME], the MIC was not above 0.125 µg/mL in the assay with Escherichia coli [7]; not above 0.125 µg/mL in the assay on Escherichia coli [8]; 0.023 µg/mL in the assay with Escherichia coli [13]; 0.047 µg/mL in the assay on Escherichia coli [14]; 0.023 µg/mL in the assay on Escherichia coli [15]; 0.032 µg/mL with Escherichia coli [16]. The MIC with Escherichia coli [17] was 0.023 µg/mL; in the assay with Escherichia coli [18], less than 0.25 µg/mL; in the assay on Escherichia coli [19], 0.023 µg/mL; against Escherichia coli [20], less than 0.25 µg/mL; in the assay with Escherichia coli [21], 2 µg/mL (≈ 4.39 µM); in the assay on Escherichia coli [22], more than 16 µg/mL. Moreover, the MIC in the assay with Escherichia coli [23] is less than 0.25 µg/mL; against Escherichia coli [24], less than 0.25 µg/mL; against Escherichia coli [9], not above 0.125 µg/mL; against Escherichia coli [10], not above 0.125 µg/mL; against Escherichia coli [11] it was 32 µg/mL (≈ 70.3 µM); in the assay on Escherichia coli [12] it was 128 µg/mL (≈ 281 µM).

For `CO[C@@]1(NC(=O)Cc2cccs2)C(=O)N2C(C(=O)O)=C(COC(N)=O)CS[C@@H]21` [CEFOXITIN], the MIC in the assay on Escherichia coli [7] is 4 µg/mL (≈ 9.36 µM); with Escherichia coli [8], 16 µg/mL (≈ 37.4 µM); in the assay on Escherichia coli [9], 8 µg/mL (≈ 18.7 µM); in the assay on Escherichia coli [10], 4 µg/mL (≈ 9.36 µM); in the assay on Escherichia coli [11], 8 µg/mL (≈ 18.7 µM); in the assay with Escherichia coli [12], 8 µg/mL (≈ 18.7 µM).

Turning to `CC(C)(O/N=C(\C(=O)N[C@@H]1C(=O)N2C(C(=O)[O-])=C(C[n+]3ccccc3)CS[C@H]12)c1csc(N)n1)C(=O)O` [CEFTAZIDIME], the minimal inhibitory concentration (MIC) with Escherichia coli [7] is 1 µg/mL (≈ 1.83 µM); with Escherichia coli [8], 0.5 µg/mL (≈ 0.915 µM); in the assay on Escherichia coli [13] it was 0.5 µg/mL; in the assay on Escherichia coli [14], 0.125 µg/mL; in the assay with Escherichia coli [15], 0.094 µg/mL; in the assay on Escherichia coli [16], 0.25 µg/mL. In addition, the MIC in the assay on Escherichia coli [17] was 0.125 µg/mL; against Escherichia coli [18], less than 0.5 µg/mL; in the assay on Escherichia coli [19] it was 0.125 µg/mL; against Escherichia coli [20], less than 0.5 µg/mL; with Escherichia coli [21], more than 32 µg/mL; in the assay with Escherichia coli [22], more than 32 µg/mL. The MIC in the assay on Escherichia coli [23] was less than 0.5 µg/mL; in the assay with Escherichia coli [24], less than 0.5 µg/mL; with Escherichia coli [9] it was 0.25 µg/mL (≈ 0.457 µM); in the assay with Escherichia coli [10], 0.25 µg/mL (≈ 0.457 µM); in the assay with Escherichia coli [11], more than 128 µg/mL; against Escherichia coli [12] it was more than 128 µg/mL.

Consider `CO/N=C(\C(=O)N[C@@H]1C(=O)N2C(C(=O)O)=C(COC(N)=O)CS[C@H]12)c1ccco1` [CEFUROXIME], for which the MIC against Escherichia coli [7] was not above 0.125 µg/mL; in the assay on Escherichia coli [8], 0.25 µg/mL (≈ 0.589 µM); against Escherichia coli [9] it was not above 0.125 µg/mL; against Escherichia coli [10], not above 0.125 µg/mL; against Escherichia coli [11], 64 µg/mL (≈ 151 µM); in the assay with Escherichia coli [12] it was 128 µg/mL (≈ 302 µM).

As to `C[C@@H](O)[C@H]1C(=O)N2C(C(=O)O)=C(SCCNC=N)C[C@H]12` [IMIPENEM ANHYDROUS], the MIC was 0.25 µg/mL (≈ 0.835 µM) in the assay on Escherichia coli [7], 0.25 µg/mL (≈ 0.835 µM) in the assay on Escherichia coli [9], not above 0.125 µg/mL in the assay with Escherichia coli [10] and 0.25 µg/mL (≈ 0.835 µM) against Escherichia coli [11].

As for `CCN1CCN(C(=O)N[C@@H](C(=O)N[C@@H]2C(=O)N3[C@@H]2SC(C)(C)[C@@H]3C(=O)O)c2ccccc2)C(=O)C1=O` [PIPERACILLIN], the MIC in the assay on Escherichia coli [7] was more than 128 µg/mL; against Escherichia coli [8], 64 µg/mL (≈ 124 µM); with Escherichia coli [25], 0.5 µg/mL; in the assay on Escherichia coli [26], 2 µg/mL; with Escherichia coli [27] it was 2 µg/mL; in the assay on Escherichia coli [28], 1 µg/mL. In addition, the MIC in the assay with Escherichia coli [29] was more than 128 µg/mL; with Escherichia coli [30], 1 µg/mL; with Escherichia coli [9], 0.5 µg/mL (≈ 0.966 µM); against Escherichia coli [10], 2 µg/mL (≈ 3.86 µM); with Escherichia coli [11] it was more than 128 µg/mL; in the assay on Escherichia coli [12] it was more than 128 µg/mL.

The values are drawn from ChEMBL document CHEMBL1629638, “Pyrosequencing using the single-nucleotide polymorphism protocol for rapid determination of TEM- and SHV-type extended-spectrum beta-lactamases in clinical isolates and identification of the novel beta-lactamase genes blaSHV-48, blaSHV-105, and blaTEM-155” (2009).
